Data published in EPA's CvTdb concentration-time database.

Legend:
[1] = test system: Hamster; test: concentration in plasma after dosing; conditions: dosed: 2,4-Dichlorophenoxyacetic acid, 2.0 mg/kg, oral, Male, Syrian Golden
Outline: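 Points were largely digitised from plot screenshots with WebPlotDigitizer or otherwise copied from tables, and they remain in the units each source reported. They come from published in vivo toxicokinetic studies and two structured collections. Sampling and analytical methods follow each source and were often not reported.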

[2] = test system: Rat; test: concentration in plasma after dosing; conditions: dosed: 2-Hydroxy-4-methoxybenzophenone, 250 mg/kg, oral, Female, F344
[3] = test system: Rat; test: concentration in plasma after dosing; conditions: 0.25 h; dosed: 2-Hydroxy-4-methoxybenzophenone; 500 mg/kg; oral; Female; F344
[4] = test system: Mouse; test: concentration in plasma after dosing; conditions: 3 h; dosed: 2-Hydroxy-4-methoxybenzophenone; 50 mg/kg; iv; Female; B6C3F1
[5] = test system: Rat; test: concentration in plasma after dosing; conditions: 2 min; dosed: Methyleugenol; 37 mg/kg; oral; Female; F344/N
[6] = test system: Rat; test: concentration in plasma after dosing; conditions: dosed: Methyleugenol, 37 mg/kg, oral, Male, F344/N
[7] = test system: Rat; test: concentration in plasma after dosing; conditions: dosed: Methyleugenol, 37 mg/kg, oral, Male, F344/N; remark: listed apart in the source
[8] = test system: Rat; test: concentration in plasma after dosing; conditions: dosed: Methyleugenol, 37 mg/kg, oral, Female, F344/N
[9] = test system: Rat; test: concentration in plasma after dosing; conditions: dosed: Methyleugenol, 37 mg/kg, oral, Female, F344/N; remark: listed apart in the source
[10] = test system: Rat; test: concentration in plasma after dosing; conditions: dosed: Perfluorohexane-1-sulphonic acid – potassium salt, 4 mg/kg, oral, Male, F344
[11] = test system: Rat; test: concentration in kidney after dosing; conditions: 192 h; dosed: Perfluorohexane-1-sulphonic acid – potassium salt; 16 mg/kg; oral; Female; F344
[12] = test system: Rat; test: concentration in plasma after dosing; conditions: dosed: Perfluorohexane-1-sulphonic acid – potassium salt, 4 mg/kg, oral, Male, F344; remark: listed apart in the source
[13] = test system: Rat; test: concentration in plasma after dosing; conditions: dosed: Perfluorohexane-1-sulphonic acid – potassium salt, 4 mg/kg, oral, Male, F344; remark: listed apart in the source
[14] = test system: Rat; test: concentration in plasma after dosing; conditions: 0.5 h; dosed: Primidone; 80 mg/kg; oral; Female; F344
[15] = test system: Rat; test: concentration in plasma after dosing; conditions: 0.5 h; dosed: Primidone; 130 mg/kg; oral; Male; Harlan Sprague Dawley
[16] = test system: Rat; test: concentration in plasma after dosing; conditions: 0.25 h; dosed: Primidone; 80 mg/kg; oral; Female; F344
[17] = test system: Rat; test: concentration in plasma after dosing; conditions: 12 h; dosed: Primidone; 80 mg/kg; oral; Female; Harlan Sprague-Dawley
[18] = test system: Rat; test: concentration in plasma after dosing; conditions: 12 h; dosed: Primidone; 130 mg/kg; oral; Male; Harlan Sprague Dawley
[19] = test system: Rat; test: concentration in plasma after dosing; conditions: dosed: Pyridine, 5 mg/kg, iv, Male, F344
[20] = test system: Rat; test: concentration in plasma after dosing; conditions: dosed: Pyridine, 5 mg/kg, iv, Male, F344; remark: listed apart in the source
[21] = test system: Rat; test: concentration in plasma after dosing; conditions: dosed: Pyridine, 25 mg/kg, oral, Male, F344
[22] = test system: Rat; test: concentration in plasma after dosing; conditions: 20 h; dosed: Pyridine; 25 mg/kg; oral; Male; F344
[23] = test system: Rat; test: concentration in plasma after dosing; conditions: 2 h; dosed: Pyridine; 5 mg/kg; oral; Male; F344
[24] = test system: Rat; test: concentration in plasma after dosing; conditions: 2 h; dosed: Pyridine; 25 mg/kg; oral; Female; Harlan Sprague-Dawley
[25] = test system: Rat; test: concentration in brain after dosing; conditions: 1.5 h; dosed: alpha-Thujone; 25 mg/kg; oral; Male; Harlan Sprague Dawley
[26] = test system: Rat; test: concentration in brain after dosing; conditions: 1.5 h; dosed: alpha-Thujone; 25 mg/kg; oral; Male; Harlan Sprague Dawley; remark: listed apart in the source
[27] = test system: Rat; test: concentration in brain after dosing; conditions: 10 min; dosed: alpha-Thujone; 25 mg/kg; oral; Male; Harlan Sprague Dawley
[28] = test system: Rat; test: concentration in brain after dosing; conditions: 2.5 h; dosed: 76231-76-0; 3.0 mg/kg; iv; Female; F344
[29] = test system: Rat; test: concentration in brain after dosing; conditions: 2 min; dosed: alpha-Thujone; 25 mg/kg; oral; Male; Harlan Sprague Dawley
[30] = test system: Rat; test: concentration in brain after dosing; conditions: 3 h; dosed: alpha-Thujone; 50 mg/kg; oral; Female; Harlan Sprague Dawley
[31] = test system: Rat; test: concentration in brain after dosing; conditions: 3 h; dosed: alpha-Thujone; 50 mg/kg; oral; Male; Harlan Sprague Dawley
[32] = test system: Rat; test: concentration in plasma after dosing; conditions: 1.5 h; dosed: alpha-Thujone; 50 mg/kg; oral; Male; Harlan Sprague Dawley
[33] = test system: Rat; test: concentration in plasma after dosing; conditions: 6 h; dosed: alpha-Thujone; 50 mg/kg; oral; Female; Harlan Sprague Dawley

O=C(O)COc1ccc(Cl)cc1Cl [2,4-Dichlorophenoxyacetic acid]
[1]
Conditions | concentration in plasma [ng/mL]
2.5 h | 200
5 min | 2770
10 min | 10300

O=C(c1ccccc1)c1ccc(O)cc1O [2,4-Dihydroxybenzophenone]
[2]
Conditions | concentration in plasma [ng/mL]
0.25 h | 359
4 h | 135

Conditions | concentration in plasma [ng/mL]
[3] | 781
[4] | 32.7

C=CCc1ccc(OC)c(OC)c1 [Methyleugenol]
Conditions | concentration in plasma [ng/mL]
[5] | 308

Conditions | concentration in plasma [ng/mL]
[6], 2 min | 8.3
[6], 4 h | 11.2
[7], 5 h | 7.02
[7], 20 min | 53.8
[8], 4 h | 9.95
[8], 5 min | 173
[9], 6 h | 6.14
[9], 10 min | 424

O=S(=O)([O-])C(F)(F)C(F)(F)C(F)(F)C(F)(F)C(F)(F)C(F)(F)F.[K+] [Perfluorohexane-1-sulphonic acid – potassium salt]
Conditions | concentration in plasma [ng/mL]
[10], 1 h | 23200
[10], 24 h | 28900
[10], 864 h | 9040
[12], 0.25 h | 6180
[12], 6 h | 68100
[12], 528 h | 13900
[13], 3 h | 28000
[13], 24 h | 31600
[13], 1200 h | 3240

Conditions | concentration in kidney [ng/g]
[11] | 16700

CCC1(c2ccccc2)C(=O)NCNC1=O [Primidone]
Conditions | concentration in plasma [ng/mL]
[14] | 40300
[15] | 47000
[16] | 25300
[17] | 1400
[18] | 17800

c1ccncc1 [Pyridine]
Conditions | concentration in plasma [ng/mL]
[19], 0.5 h | 2590
[19], 8 h | 881
[20], 0.05 h | 4210
[20], 4 h | 2060
[21], 0.5 h | 18700
[21], 6 h | 16200

Conditions | concentration in plasma [ng/mL]
[22] | 143
[23] | 2730
[24] | 17100

CC(C)[C@]12CC(=O)[C@H](C)[C@H]1C2 [alpha-Thujone]
Conditions | concentration in brain [ng/g] | concentration in plasma [ng/mL]
[25] | 359 | –
[26] | 388 | –
[27] | 1080 | –
[28] | 15.2 | –
[29] | 11.2 | –
[30] | 416 | –
[31] | 652 | –
[32] | – | 360
[33] | – | 169
